In ChEMBL document CHEMBL3286259, “Synthesis and anticancer activity of some novel 5,6-fused hybrids of juglone based 1,4-naphthoquinones” (Eur J Med Chem, 2014):
Active and inactive are the calls of the source. The rule behind the calls is not given here.

Key:
MDA-MB-231 [1] = test: Cytotoxicity against human MDA-MB-231 cells assessed as inhibition of cell viability after 48 hrs by MTT assay; assay type: functional, cell-based; conditions: MDA-MB-231, 48 h
In short: (§1)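 Cells were counted by trypan blue exclusion, seeded at 1x10^4 cells per well, and exposed to a series of compound concentrations for 48 h at 37 °C in DMEM with 10% FBS. The medium was replaced with serum-free medium plus MTT (5 mg/ml reagent) for 4 h at 37 °C. Formazan was dissolved in DMSO for 10 min and A570 was read. IC50 came from a plot of % viability versus control against concentration.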

HT-29 = test: Cytotoxicity against human HT-29 cells assessed as inhibition of cell viability after 48 hrs by MTT assay; assay type: functional, cell-based; conditions: HT-29, 48 h; in short: as §1
MCF7 [2] = test: Cytotoxicity against human MCF7 cells assessed as inhibition of cell viability after 48 hrs by MTT assay; assay type: functional, cell-based; conditions: MCF7, 48 h; in short: as §1
HeLa = test: Cytotoxicity against human HeLa cells assessed as inhibition of cell viability after 48 hrs by MTT assay; assay type: functional, cell-based; in short: as §1
PC-3 = test: Cytotoxicity against human PC3 cells assessed as inhibition of cell viability after 48 hrs by MTT assay; assay type: functional, cell-based; conditions: PC-3, 48 h; in short: as §1
[3] = Cytotoxicity against human ME180 cells assessed as inhibition of cell viability after 48 hrs by MTT assay; assay type: functional, cell-based; conditions: ME-180, 48 h; in short: as §1
[4] = Retardation factor of the compound using hexane/ethyl acetate at ratio of 19:1 as solvent system; assay type: physicochemical
MDA-MB-453 [5] = test: Cytotoxicity against human MDA-MB-453 cells assessed as inhibition of cell viability after 48 hrs by MTT assay; assay type: functional, cell-based; conditions: MDA-MB-453, 48 h; in short: as §1
MDA-MB-453 [6] = test: Cell cycle arrest in human MDA-MB-453 cells assessed as accumulation at G2/M phase at 5 uM after 48 hrs by flow cytometry (reference value: 23.5%); assay type: functional
In short: (§2)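 Cells were plated at […] per well in six-well plates and treated for 48 h. They were harvested by trypsinization, washed twice in PBS, and fixed in 70% ice-cold ethanol at −20 °C for 3 h. Cells were then incubated with propidium iodide cell-cycle reagent at 37 °C for 30 min, and DNA content was measured by flow cytometry. PC-3 assays were run in duplicate.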

MDA-MB-453 [7] = test: Cell cycle arrest in human MDA-MB-453 cells assessed as increase in accumulation at G2/M phase after 48 hrs by flow cytometry; assay type: functional, cell-based; in short: as §2
MDA-MB-453 [8] = test: Cell cycle arrest in human MDA-MB-453 cells assessed as accumulation at G0/G1 phase at 10 uM after 48 hrs by flow cytometry (reference value: 62.6%); assay type: functional; in short: as §2
MCF7 [9] = test: Ratio of etoposide IC50 to compound IC50 for human MCF7 cells; assay type: functional
MDA-MB-453 [10] = test: Ratio of etoposide IC50 to compound IC50 for human MDA-MB-453 cells; assay type: functional
MDA-MB-231 [11] = test: Ratio of etoposide IC50 to compound IC50 for human MDA-MB-231 cells; assay type: functional
[12] = Retardation factor of the compound using hexane/ethyl acetate at ratio of 1.8:1 as solvent system; assay type: physicochemical
MDA-MB-453 [13] = test: Cell cycle arrest in human MDA-MB-453 cells assessed as accumulation at G2/M phase at 10 uM after 48 hrs by flow cytometry (reference value: 23.5%); assay type: functional; in short: as §2
MDA-MB-453 [14] = test: Cell cycle arrest in human MDA-MB-453 cells assessed as accumulation at G0/G1 phase at 5 uM after 48 hrs by flow cytometry (reference value: 62.6%); assay type: functional; in short: as §2
MDA-MB-453 [15] = test: Cell cycle arrest in human MDA-MB-453 cells assessed as increase in accumulation at S phase after 48 hrs by flow cytometry; assay type: functional, cell-based; in short: as §2
MDA-MB-453 [16] = test: Induction of morphological changes in human MDA-MB-453 cells assessed as early apoptosis by measuring condensed chromatin, cell membrane blebbing, destructive fragmentation of nuclei at 5 uM after 48 hrs by acridine orange/ethidium bromide staining based fluorescence microscopy; assay type: functional
In short: (§3)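 Cells were seeded at 1×10^6 per well in 6-well plates and treated for 48 h. After a PBS wash they were stained with a 1:1 acridine orange/ethidium bromide mix for 5 min in the dark, washed again, and imaged by inverted fluorescence microscopy at 200X. Two thousand cells were counted and scored as viable, early apoptotic, late apoptotic or necrotic, expressed as %.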

MDA-MB-453 [17] = test: Cell cycle arrest in human MDA-MB-453 cells assessed as accumulation at S phase at 5 uM after 48 hrs by flow cytometry (reference value: 5.9%); assay type: functional; in short: as §2
MDA-MB-453 [18] = test: Cell cycle arrest in human MDA-MB-453 cells assessed as accumulation at S phase at 10 uM after 48 hrs by flow cytometry (reference value: 5.9%); assay type: functional; in short: as §2
MDA-MB-453 [19] = test: Induction of morphological changes in human MDA-MB-453 cells assessed as late apoptosis/necrosis at 10 uM after 48 hrs by acridine orange/ethidium bromide staining based fluorescence microscopy; assay type: functional, cell-based; in short: as §3
[20] = Retardation factor of the compound using hexane/ethyl acetate at ratio of 3:1 as solvent system; assay type: physicochemical

Structure (SMILES) | IC50 (MDA-MB-231 [1]) | IC50 (HT-29) | IC50 (MCF7 [2]) | IC50 (HeLa) | IC50 (PC-3) | IC50 [3] | IC50 (MDA-MB-453 [5]) | further results
C=CCc1ccc2c(c1O)C(=O)C=CC2=O | > 100 µM | > 100 µM | 58.2 µM | > 100 µM | 92.9 µM | 82.9 µM | 53.7 µM | Rf [4]: 0.39
C=CCOc1cccc2c1C(=O)C=CC2=O | > 100 µM | 32.3 µM | 24 µM | > 100 µM | 22.3 µM | > 100 µM | 37.8 µM | 
CC1=CC(=O)c2c(O)cccc2C1=O [PLUMBAGIN] | 51.1 µM | 26.2 µM | 12.2 µM | 59 µM | 17.2 µM | 43.4 µM | 34.6 µM | 
CC1=CC(=O)c2c(ccc3c2OCC=C3)C1=O | 18.3 µM | 34.6 µM | 11.7 µM | > 100 µM | 24.5 µM | 25.9 µM | 10.9 µM | Activity (MDA-MB-453 [6]): 31.3%; Activity (MDA-MB-453 [7]): Dose-dependent effect; Activity (MDA-MB-453 [8]): 10.5%; Ratio IC50 (MCF7 [9]): 2; Ratio IC50 (MDA-MB-453 [10]): 1.1; Ratio IC50 (MDA-MB-231 [11]): 1.3; Rf [12]: 0.39; Activity (MDA-MB-453 [13]): 55.9%; Activity (MDA-MB-453 [14]): 45%; Activity (MDA-MB-453 [15]): Dose-dependent effect; Activity (MDA-MB-453 [16]): Active; Activity (MDA-MB-453 [17]): 12.6%; Activity (MDA-MB-453 [18]): 21.5%; Activity (MDA-MB-453 [19]): Active
C=CCc1ccc2c(c1O)C(=O)C=C(C)C2=O | 62.9 µM | 63 µM | 11.6 µM | 60.8 µM | 16.8 µM | 60.8 µM | 39 µM | Ratio (MCF7 [9]): 2; Rf [4]: 0.35
C=CCOc1cccc2c1C(=O)C=C(C)C2=O | 36.1 µM | 33.7 µM | 14.7 µM | 78 µM | 34.2 µM | 46.7 µM | 29.3 µM | Rf [20]: 0.45
O=C1C=CC(=O)c2c(O)cccc21 [JUGLONE] | 75.8 µM | > 100 µM | 16.5 µM | 93.7 µM | 88.7 µM | 65.4 µM | 27.5 µM | 
